Where “and” joins values, the source holds several entries; their conditions need not be identical. Equal entries are not always repeated. Entries after “also recorded” stand apart in the source; their conditions may differ.
Assays:
human mGluR4 = human mGluR4 (Homo sapiens, UniProt Q14833); format: cell-based
[1] = cited from earlier work
rat mGluR1 = rat mGluR1 (Rattus norvegicus, UniProt P23385); experiment: calcium fluorescence counterscreen in rat mGluR1/BHK cells; format: cell-based
Procedure, shortened: (§1)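 Calcium mobilization in rat receptor lines: mGluR1/BHK plated at 20,000 cells/well, mGluR5/HEK at 15,000 cells/well, in DMEM with 10% dialyzed FBS and 20 mM HEPES. […] Test compound run as a 10-point curve from 30 µM final, 1:3 dilutions. Maximum fluorescence of the EC20 and EC80 peaks is expressed versus control.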

[2] = stability in fortified liver microsome preparations; format: in vitro ADME; details: after 90 minutes, fortified liver microsomes
rat mGluR5 = experiment: calcium fluorescence counterscreen in rat mGluR5/HEK cells; format: cell-based
Procedure, shortened: as §1

Chain of human mGluR4 (Q14833 33-912): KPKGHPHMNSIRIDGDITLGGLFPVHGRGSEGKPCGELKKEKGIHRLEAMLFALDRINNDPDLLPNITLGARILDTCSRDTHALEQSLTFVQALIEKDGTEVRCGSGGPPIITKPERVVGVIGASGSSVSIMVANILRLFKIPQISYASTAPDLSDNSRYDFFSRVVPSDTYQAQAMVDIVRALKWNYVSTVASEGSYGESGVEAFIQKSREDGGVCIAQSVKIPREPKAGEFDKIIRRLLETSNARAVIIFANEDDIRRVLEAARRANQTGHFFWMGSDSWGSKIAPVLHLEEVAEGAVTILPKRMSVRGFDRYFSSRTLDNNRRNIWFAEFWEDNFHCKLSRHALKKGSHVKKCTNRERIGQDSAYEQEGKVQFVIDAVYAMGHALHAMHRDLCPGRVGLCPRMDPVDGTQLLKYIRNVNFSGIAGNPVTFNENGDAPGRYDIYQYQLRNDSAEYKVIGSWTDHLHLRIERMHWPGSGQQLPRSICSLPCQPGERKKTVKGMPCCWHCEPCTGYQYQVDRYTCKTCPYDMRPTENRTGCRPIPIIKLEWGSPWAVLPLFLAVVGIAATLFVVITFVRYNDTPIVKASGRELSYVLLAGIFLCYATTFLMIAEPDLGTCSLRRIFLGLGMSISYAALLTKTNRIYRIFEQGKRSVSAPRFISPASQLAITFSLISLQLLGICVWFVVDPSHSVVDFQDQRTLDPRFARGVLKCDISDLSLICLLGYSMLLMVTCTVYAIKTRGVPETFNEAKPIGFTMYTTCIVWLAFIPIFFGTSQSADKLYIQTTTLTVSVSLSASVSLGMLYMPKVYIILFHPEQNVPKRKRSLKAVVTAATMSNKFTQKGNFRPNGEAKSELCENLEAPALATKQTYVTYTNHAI
Chain of rat mGluR1 (P23385 19-1199): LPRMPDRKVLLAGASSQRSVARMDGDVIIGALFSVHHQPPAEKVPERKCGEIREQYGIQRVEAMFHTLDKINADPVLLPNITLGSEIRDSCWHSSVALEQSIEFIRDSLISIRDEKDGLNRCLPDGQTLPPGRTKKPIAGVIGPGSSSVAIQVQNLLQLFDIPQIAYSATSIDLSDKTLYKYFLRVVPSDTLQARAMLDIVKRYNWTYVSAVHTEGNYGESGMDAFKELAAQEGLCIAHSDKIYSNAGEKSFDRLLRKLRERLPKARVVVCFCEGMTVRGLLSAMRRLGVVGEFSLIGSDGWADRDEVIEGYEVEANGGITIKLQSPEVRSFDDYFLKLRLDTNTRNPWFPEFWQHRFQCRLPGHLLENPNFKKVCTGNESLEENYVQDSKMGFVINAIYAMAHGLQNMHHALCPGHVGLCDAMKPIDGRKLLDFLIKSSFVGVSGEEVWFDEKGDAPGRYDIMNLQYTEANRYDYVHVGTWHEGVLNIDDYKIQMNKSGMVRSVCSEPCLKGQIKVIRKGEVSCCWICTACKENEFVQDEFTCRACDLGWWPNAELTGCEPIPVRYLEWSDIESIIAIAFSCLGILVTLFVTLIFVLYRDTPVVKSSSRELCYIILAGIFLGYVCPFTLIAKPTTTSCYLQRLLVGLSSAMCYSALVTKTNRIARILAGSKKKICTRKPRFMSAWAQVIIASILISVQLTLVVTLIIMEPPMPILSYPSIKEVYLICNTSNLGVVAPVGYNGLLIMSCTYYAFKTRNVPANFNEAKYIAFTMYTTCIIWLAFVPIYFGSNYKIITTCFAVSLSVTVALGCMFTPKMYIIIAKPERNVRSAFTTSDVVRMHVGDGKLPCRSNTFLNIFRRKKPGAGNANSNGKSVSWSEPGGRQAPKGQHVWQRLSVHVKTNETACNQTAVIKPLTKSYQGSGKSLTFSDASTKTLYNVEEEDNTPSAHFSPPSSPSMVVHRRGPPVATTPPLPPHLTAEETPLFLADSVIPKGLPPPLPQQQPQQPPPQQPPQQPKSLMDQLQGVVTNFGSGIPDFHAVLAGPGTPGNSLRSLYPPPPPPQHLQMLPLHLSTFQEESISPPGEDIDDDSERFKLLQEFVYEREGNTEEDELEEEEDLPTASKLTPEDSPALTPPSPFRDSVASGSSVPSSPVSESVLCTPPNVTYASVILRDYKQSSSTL

mode of action at mGluR1 (rat mGluR1)	parent compound remaining [2] [%]	EC50 (human mGluR4) [µM]	Fold shift (leftward shift of the glutamate response curve) (human mGluR4; compound at 30 µM, HTS stock of 7)	potentiation of an EC20 of glutamate in the HTS campaign (human mGluR4; mGluR4/Gqi5 CHO cells, HTS)	effect on mGluR4 in the absence of glutamate (human mGluR4; no glutamate)	SMILES	effect on the glutamate max (maximal response) (human mGluR4; compound at 30 µM)	brain penetration [1]	selectivity versus mGluR5 (rat mGluR5)	CNS penetration [1]
						O=C(Nc1ccccc1)[C@]12C[C@H]1/C(=N\O)c1ccccc1O2 [(−)-PHCCC, reference compound]	elevation in the glutamate max; also recorded: increases maximal response	limited brain penetration		
full antagonist	9	~5	27.2(±8.5) fold and 27.2 fold	Concentration-dependent potentiation	does not activate mGluR4	Cc1ccc(-n2ncc3c(N4CCCC(C)C4)ncnc32)c(C)c1 (centres unmarked) [Compound 7, 1-(2,4-dimethylphenyl)-4-(3-methylpiperidin-1-yl)-1H-pyrazolo[3,4-d]pyrimidine]	no increase in the glutamate max		selective versus mGluR5	
						N[C@@H](CCP(=O)(O)O)C(=O)O [L-AP4, L-(+)-2-amino-4-phosphonobutryic acid]				limited CNS penetration

Reference: publication PMC3182458 (Bioorganic & medicinal chemistry letters, 2008)
